The structures appear in SMILES notation.

Series [1] concerns Hela cells. Briefly: Antiproliferative assay. It counts as cell-based. Conditions: Homo sapiens, 72 h, read-out: Antiproliferative IC50, Hela.
For series [2], the system named is SiHa cells. Kind of series: Antiproliferative assay. The series is classed as cell-based. Conditions: Homo sapiens, 72 h, read-out: Antiproliferative IC50, SiHa.
The subject of series [3] is human normal cervical epithelial cells (HcerEpic). Kind of series: Toxicity in normal cervical epithelial cells. The series is classed as cell-based. Conditions: Epithelial cell, read-out: IC50, HcerEpic. An outline of the steps: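 Cells grown in IMDM with 20% FBS, 100 U/mL penicillin and 100 µg mL−1 streptomycin at 37 °C, humidified 5% CO2. Serially diluted test compound applied for 72 h. Alamar blue (1 mM stock solution) then added for another 5–6 h, with the signal read at 530/590 nm. Data normalised to DMSO vehicle, mean of three independent measurements, and IC50 fitted from the curves.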

Series [4] can be described thus: Microsomal stability assay. It counts as in vitro ADME. Conditions: human, human liver microsomes, pH 7.4.
The conditions of series [5]: in clinical; cited from earlier work.

One may read the IC50 as the point on the concentration scale where inhibition reaches its midpoint. As a reminder, the half-life is how long it takes for the measured level to halve. Read a high half-life as slow decline. Take `O=C(CCCCCCNC(=O)c1cnc(N(c2ccccc2)c2ccccc2)nc1)NO` [ACY1215]: the IC50 in series [1] was 6.8 ± 0.35 µM; in series [2], 11.3 ± 0.8 µM; in series [3] it was over 50 µM. The half-life at 0.5 µM in series [4] was 6.7 h.

`O=C(NO)c1ccc(CN(c2cnccn2)c2cnccn2)cc1` [KA2507]: the dose-limiting toxicities result in series [5] was “no dose-limiting toxicities”.

Values taken from PMC12679430 (RSC Advances, 2025).
